Screening results (PubChem BioAssay)
An excerpt weighted towards active compounds, which were near 1.9% of everything screened.
p-CIP stab down: p/CIP protein destabilization; Q05BA5; F442A p/CIP-EGFP cells, EGFP fluorescence, 16 h; decrease of EGFP signal, % at 10 µM; 290,000 tested, 0.01% active; AID 1984;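 active means EGFP signal decrease of at least 30% at 10 µM or well 3 SD below plate mean, unless failing retest; inactive means the rest, including hits failing retest or dose response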
HCV core dimer: HCV core protein dimerization inhibition | TR-FRET GST/Flag-core106 dimerization, 1536-well | inhibition, % at 5 µM | 300,000 tested, 0.33% active | AID 1899;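 active means inhibition above the mean of all tested compounds plus 3 SD, set per screening campaign, cut at about 45% in these data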
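System: GST-tagged and Flag-tagged HCV core protein residues 1-106 / Input: core106 proteins, GST 13.5 nM and Flag 17 nM / Buffer or medium: KF-containing HEPES buffer, pH 7.45, DTT, CHAPS, BSA / Probe or stimulus: Eu-anti-GST and XL665-anti-Flag labelled anti-tag antibodies / Schedule: 4 h, 22.5 °C incubation / Technique: TR-FRET 671 and 617 nm emission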
FID counter: displaces DNA intercalator in HCV helicase counter-screen | AID 1845 | inhibition, % at 7.9 µM | 290,000 tested, 0.17% active | DNA fluorescent intercalator displacement, fluorescence; in the data active means inhibition above about 37%;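 further: 0% = vehicle and 100% = reference compound; higher means more ethidium bromide displaced from hairpin DNA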
GPR7 antag: human neuropeptides B/W receptor 1 antagonism; GPR7-expressing cells, fluorescence antagonist assay; inhibition, % at 4.4 µM; 290,000 tested, 1.1% active; AID 1861; in the data active means inhibition above about 16%, passing the limit was not always enough;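 further: cells stimulated with the agonist NPW; 0% = agonist with vehicle and 100% = vehicle without agonist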
HCV NS3 hel inh: inhibitors of Hepatitis C virus NS3 helicase; NS3 helicase DNA unwinding, Cy5 molecular beacon fluorescence; inhibition, % at 10.9 µM; 290,000 tested, 0.56% active;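 active means inhibition above the mean of all tested compounds plus 3 SD, set per campaign, cut at about 35% in these data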;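 further: 0% = DMSO wells and 100% = thioflavine S control wells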
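Control set: DMSO versus 110 µM thioflavine S; Material: NS3 helicase fragment of HCV; Measured by: Cy5 fluorescence at 0 and 60 min, beacon hairpin quenching; Read-out basis: percent inhibition from t60/t0 fluorescence ratio; Times: reaction time 60 min, 25 °C; Repeats: single replicate; Compound dosing: single dose, 10.9 µM nominal final, DMSO 0.8% final.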
GPR7 antag conf: confirmation of human GPR7 antagonists; shares compounds with GPR7 antag; AID 1952; GPR7-expressing cells, calcium fluorescence antagonist mode; inhibition, % at 4.4 µM; 2,400 tested, 52% active; in the data active means inhibition above about 24%;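 further: stimulated with the GPR7 agonist NPW; 0% = agonist plus vehicle and 100% = vehicle alone without agonist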
MCHR1 antag: counter-screen for GPR7 antagonists: antagonists of human MCHR1; MCHR1-expressing cells, fluorescence antagonist assay; 2,400 tested, 62% active; shares compounds with GPR7 antag; inhibition, % at 4.4 µM; in the data active means inhibition above about 22%;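 further: 0% = vehicle with agonist and 100% = vehicle without agonist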
An asterisk follows results filed as active; / = no result given.

SMILES	p-CIP stab down	HCV core dimer	FID counter	GPR7 antag	HCV NS3 hel inh	GPR7 antag conf	MCHR1 antag
Cc1nc2ccc(C(=O)N3CCCC(CO)(Cc4ccc(F)cc4F)C3)cc2nc1C (configuration not stated)	6	-11	-38	32*	6	-10	12
CCOC(=O)CSC1=NC(=O)/C(=C/c2ccc(OC)cc2)S1	10	0	-12	29*	15	72*	72*
CC(NC(=O)Cc1ccc(F)cc1)c1ccccc1 (configuration not stated)	-2	-2	-2	-11	-5	/	/
COc1cc(CN(CCN(C)C)Cc2ccccc2)ccc1OCc1ccccc1	-6	-2	28	44*	-68	57*	34*
COCCN1CCN(C(=O)c2cc(COc3ccc(Cl)cc3OC)on2)CC1	-17	0	-14	-5	6	/	/
CC(C)OC(=O)CSc1nnc(CNc2ccc(Cl)cc2)n1Cc1ccccc1	-13	11	-21	26*	6	24*	51*
CC(C)(C)OC(=O)N1CCC(c2c(C(=O)N3CCN(C(=O)c4ccco4)CC3)cnn2-c2ccc(F)cc2F)CC1	10	-3	-57	6	-11	/	/
CCCCCOc1ccc(Cn2ccnc2)cc1[N+](=O)[O-]	-13	-7	9	21*	-23	37*	48*
CCCCNCCCOc1cccc(Cl)c1Cl	-5	2	11	35*	-3	14	11
COC(=O)C1=C(C)N=C2SC(C#N)=C(N)N2C1c1cc(OC)c(OC)c(OC)c1 (configuration not stated)	-8	-3	-3	28*	-2	-4	-5
Cc1cc(C)cc(NC(=O)c2ccc(NC3=NC4CS(=O)(=O)CC4S3)cc2)c1 (configuration not stated)	6	-9	-16	-2	-2	/	/
CCN(CC)c1ccc(/C=C/c2ccc3ccc(OC)cc3[n+]2CC)cc1	-28	-29	-10	47*	-15	65*	65*
Cc1ccc(NC(=O)c2ccc(S(=O)(=O)N3CCCC3)cc2)cc1	/	4	-10	-12	-7	/	/
CCC(C)n1c(SCc2ccc([N+](=O)[O-])cc2)nc2ccsc2c1=O (configuration not stated)	-2	1	-6	25*	-13	23	44*
CC(=O)c1ccc(N2CCN(C(=O)Cc3ccccc3)CC2)c(F)c1	2	3	-24	45*	13	10	8
CC(=O)c1ccc(S(=O)(=O)N2CCN(c3ccccc3F)CC2)cc1	-7	-7	-9	25*	-9	25*	23*
Cc1ccc(C)c(N2CCN(C(=O)C3CCN(S(=O)(=O)c4c(C)noc4C)CC3)CC2)c1	-8	0	-54	32*	20	21	47*
CCOC(=O)/C=C/C(=O)OCC(=O)Nc1ccc([N+](=O)[O-])cc1	-3	-1	8	-5	-6	/	/
CN(C)/C=N/N(C)c1ncccc1[N+](=O)[O-]	-9	-4	-3	-6	-2	/	/
O=[N+]([O-])c1ccc(NC(=S)NCCc2ccc(F)cc2)cc1	-9	-5	24	33*	-16	75*	67*
COC/C=C/C1=CC2=CC(=O)C(C)(OC(=O)C3CCCC3)C(=O)C2=CO1 (configuration not stated)	-8	7	/	/	/	/	/
COc1ccc(S(=O)(=O)N2CCN=C2SCc2cccc(F)c2)cc1	-16	2	-20	27*	-10	27*	46*
COc1cccc(CN2CCC(N(CCc3ccccc3)Cc3ccccc3)CC2)c1OC	-2	1	28	23*	-57	35*	40*
Cc1ccc2c(c1)[C@@H]1CN(C)CC[C@@H]1N2S(=O)(=O)c1ccc([N+](=O)[O-])cc1	-20	-3	22	29*	-16	-10	18
O=C(CS(=O)(=O)c1ccccc1)Nc1nnc(-c2cccs2)o1	/	4	/	/	/	/	/
SMILES	p-CIP stab down	HCV core dimer	FID counter	GPR7 antag	HCV NS3 hel inh	GPR7 antag conf	MCHR1 antag
CC(=O)Oc1ccc(C(c2ccc(OC(C)=O)cc2)c2ccccn2)cc1	0	9	-28	66*	-2	76*	47*
Cc1ccc2[nH]c(C(=O)N3CCC(C(N)=O)CC3)cc2c1	-50	4	-2	-17	3	/	/
CCOC(Cn1ccc(=O)[nH]c1=O)OCC	-2	-1	0	27*	-5	0	14
COc1ccc(CSc2nnc(-c3ccncc3)n2C)cc1F	-12	-15	-10	3	-8	/	/
CCOC(=O)Cn1c(=NC(=O)c2cc(-c3cccs3)nc3ccccc23)sc2cc(S(N)(=O)=O)ccc21	-3	-10	-2	3	2	/	/
Cc1ccc(N/C(N)=N/c2nc3c(c(=O)[nH]2)CCCC3)c(C)c1	-3	-9	-3	10	-3	/	/
Cc1cc(OC(C)C(=O)NNC(=O)Nc2ccc(F)cc2F)cc(C)c1Cl (configuration not stated)	-15	-4	-27	-7	-8	/	/
CCOCc1c(C(=O)OCC(=O)Nc2ccc(C)c(S(=O)(=O)N(C)C)c2)oc2ccccc12	3	2	-18	-3	-10	/	/
Cc1nc(NC(C)c2ccccc2)c2c3c(sc2n1)CCC3 (configuration not stated)	-5	1	-17	27*	-2	28*	29*
Cc1cc(CN2CCC(n3nccc3NC(=O)c3ccccc3Cl)CC2)cc(C)c1O	7	-1	9	2	-9	/	/
COc1ccccc1CNC(=O)c1csc(Cc2ccc(Cl)cc2)n1	-5	18	-19	29*	-12	22	45*
O=C(NCc1cccnc1)c1ccc(-c2ccc(Cl)cc2)o1	-20	-21	-3	9	-13	/	/
CCC(=O)N1CCc2cc(Br)cc(S(=O)(=O)N(C)c3ccc(OC)cc3)c21	-15	11	-33	38*	-14	24	54*
COc1cccc2cc(C(=O)NCCc3c[nH]c4ccccc34)c(=O)oc12	-2	6	1	-13	11	/	/
Cc1noc(C)c1CSc1nc2ccccc2n1CCc1ccccc1	-2	0	-23	26*	-14	-3	10
CCOc1ccc(NC(=O)CSc2nnc(-c3cc(C)[nH]n3)n2N)cc1	-6	-2	-15	-4	-8	/	/
COCCCNC(=O)/C=C1\Sc2ccccc2N(Cc2ccccc2F)C1=O	3	-6	-26	/	-4	/	12
CC(=O)c1ccc(N2CCN(S(=O)(=O)c3ccc4c5c3CC(=O)N5CC(C)S4)CC2)cc1 (configuration not stated)	-19	12	-45	25*	18	11	41*
Cc1ccc2c(c1)c1c(n2CC(O)CN2CCCCCC2)CCCC1 (configuration not stated)	5	-4	12	27	-91	/	/
